# Compounds with a hit are over-represented: about 2% of the library has one in this group of screens.
# LMPTP inh: LMPTP phosphatase inhibitors, primary screen, biochemical, fluorescence intensity, uHTS; Low molecular weight phosphotyrosine protein phosphatase (Homo sapiens), P24666; 360,000 tested, 0.22% active; recombinant LMPTP-A, OMFP fluorogenic substrate; inhibition, % at 20 µM;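 active = compounds that cut the enzyme signal by at least half of the control window in the single-dose screen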;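 also: plate controls were DMSO wells with enzyme plus substrate for no effect and substrate without enzyme for full effect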
#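 Buffer or medium: Bis-Tris pH 6.0, DTT, detergent; Assay system: LMPTP-A enzyme; Quantity: 0.625 nM enzyme; Detection: endpoint fluorescence intensity; Times: 50 min dark incubation at room temperature; Controls: substrate-only low control, DMSO enzyme-plus-substrate high control; Doses: single 20 µM dose; Read-out: percent inhibition versus substrate-only and uninhibited controls; Reagent: 400 µM OMFP.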
# CSN inh: inhibitors of CSN-mediated cullin deneddylation, primary screen, biochemical, fluorescence polarization, uHTS; Purified CSN, SCF-Nedd8-OG deneddylation; inhibition, % at 12.5 µM; 360,000 tested, 0.38% active; AID 651999, 2013;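 active = pattern-corrected inhibition above about 35%, with an unprinted fluorescence ratio check between 0.5 and 1.5, limit read from the data, passing the limit was not always enough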;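 also: 0% = enzyme with substrate and 100% = substrate without enzyme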
#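 Test system: Human Csn5 produced in HEK293T cells | Compound: 12.5 µM single point | Times: 90 min, room temperature | Signal: Fluorescence polarization readout | Read-out basis: % inhibition of substrate cleavage by Csn5 | Controls: no-enzyme wells high, enzyme-with-substrate wells low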
# Scp-1 inhibitor: Scp-1 phosphatase inhibitors, primary screen, biochemical, colorimetric, uHTS | Carboxy-terminal domain RNA polymerase II polypeptide A small phosphatase 1 (Homo … | Recombinant Scp1, phosphopeptide, malachite green phosphate absorbance | inhibition, % at 20 µM | 340,000 tested, 0.88% active;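 active = inhibition above about 50% at 20 µM, limit read from the data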;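 also: plate controls were DMSO wells with enzyme for no effect and wells lacking enzyme for full effect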
#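 Incubation: 45 min enzyme reaction at room temperature / System: truncated SCP-1 phosphatase (76-261aa) / Reagent: Phospho 17-mer peptide substrate / Buffer or medium: Acidic Tris acetate buffer with magnesium and detergent / Signal: absorbance at 630 nm / Doses: one concentration, 20 µM, with 1.0% DMSO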
# STEP block: STEP phosphatase inhibitors, primary screen, biochemical, fluorescence intensity, uHTS | Tyrosine-protein phosphatase non-receptor type 5 (Homo sapiens), P54829 | recombinant STEP, OMFP fluorogenic substrate | inhibition, % at 20 µM | 360,000 tested, 0.25% active | AID 588621, 2011;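 active = inhibition at 20 µM, scaled per plate between control wells, above about 37%, limit read from the data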;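 also: 0% = DMSO with enzyme and substrate and 100% = substrate only without enzyme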
# Target sequence (P54829 whole entry, looked up): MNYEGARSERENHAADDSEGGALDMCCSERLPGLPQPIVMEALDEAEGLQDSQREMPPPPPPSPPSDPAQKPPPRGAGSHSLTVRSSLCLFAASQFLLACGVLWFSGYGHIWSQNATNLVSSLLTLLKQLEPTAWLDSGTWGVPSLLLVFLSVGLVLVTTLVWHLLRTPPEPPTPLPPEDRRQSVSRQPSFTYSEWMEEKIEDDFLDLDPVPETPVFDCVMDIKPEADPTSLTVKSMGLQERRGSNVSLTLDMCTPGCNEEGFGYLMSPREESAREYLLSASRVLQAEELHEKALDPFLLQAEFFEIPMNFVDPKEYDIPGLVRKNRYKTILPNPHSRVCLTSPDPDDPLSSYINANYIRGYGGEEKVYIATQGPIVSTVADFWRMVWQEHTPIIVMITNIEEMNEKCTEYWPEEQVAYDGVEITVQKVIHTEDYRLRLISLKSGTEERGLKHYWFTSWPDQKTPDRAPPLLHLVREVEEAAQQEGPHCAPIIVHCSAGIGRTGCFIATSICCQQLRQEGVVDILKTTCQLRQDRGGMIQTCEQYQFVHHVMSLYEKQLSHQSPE
#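 material = STEP tyrosine phosphatase | reagent = fluorogenic phosphatase substrate OMFP at 25 µM final | doses = single compound dose of 20 µM, 1% DMSO final | schedule = 20 min reaction, room temperature, in the dark | measured by = fluorescence, 480/540 nm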
# DNMT1 block: human DNMT1 methyltransferase inhibitors, primary screen, biochemical, molecular beacon, fluorescence, HinP1I cleavage, uHTS | DNA (cytosine-5)-methyltransferase 1 (Homo sapiens), P26358 | inhibition (reported as % activation of signal), % at 10 µM | 360,000 tested, 0.83% active; in the data active = inhibition above about 50%
# SUMO1-SIM PPI: modulators of SUMO1 protein-protein interactions, primary screen, biochemical, uHTS. SUMO1 binding to a labelled peptide, TR-FRET, 1 h. inhibition, % at 20 µM. 360,000 tested, 0.33% active. AID 602429, 2012; in the data active = inhibition above about 37%
# Target sequence (P63165 whole entry, looked up): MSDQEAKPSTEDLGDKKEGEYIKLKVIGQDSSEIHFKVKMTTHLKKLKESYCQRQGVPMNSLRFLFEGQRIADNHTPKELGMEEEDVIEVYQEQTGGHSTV
# DNMT1 interf DR: spectral interference with molecular beacon fluorescence, dose response, artefact control for DNMT1 inhibitor project, biochemical, fluorescent molecular beacon. AID 602382, 2012. spectral interference counter-screen. IC50, µM. 200 tested, under 10 active. shares compounds with DNMT1 block; call rule not given here
# DNMT1 confirm: DNMT1 methyltransferase inhibitor retest, confirmation, biochemical, molecular beacon, fluorescence, single concentration; shares compounds with DNMT1 block; inhibition, % at 10 µM; DNMT1 molecular beacon HinP1I cleavage; 2,300 tested, 8% active; AID 602385, 2012;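 active = average inhibition of at least 30% in the single-concentration confirmation test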
# DNMT1 interf: counter-screen for DNMT1 inhibitors: spectral interference | shares compounds with DNMT1 block | DNMT1 molecular beacon spectral interference counterscreen, fluorescence 485/520 | activation (fluorescence interference), % at 10 µM | 2,300 tested, 1% active;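 active = activation of at least 30% at 10 µM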;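 also: DNMT1 catalytic domain with a HinP1I cleavage step and a FAM/dabcyl DNA beacon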
# * marks the source's active call; other numbers are inactive results; nt = no result shown.
SMILES,LMPTP inh,CSN inh,Scp-1 inhibitor,STEP block,DNMT1 block,SUMO1-SIM PPI,DNMT1 confirm,DNMT1 interf,others
NS(=O)(=O)c1ccc(CCNc2nc3c(-c4cccc(F)c4)nnn3c3ccccc23)cc1,27,20,-14,5,72*,-5,7,-2,
O=C(COC(=O)Cc1ccsc1)NCc1ccccc1,-2,-1,2,23,74*,5,3,4,
CC(CCC(=O)NN)C1CCC2C3CCC4CC(O)CCC4(C)C3CCC12C (stereo not drawn),-2,13,-8,1,-8,9,nt,nt,
COc1ccc(-c2nn(-c3ccccc3)cc2/C=C2/SC(=S)N(CCC(=O)O)C2=O)cc1,0,17,85*,18,75*,11,89*,-6,DNMT1 interf DR=>99
CCN1C(=O)/C(=C/c2cn(-c3ccccc3)nc2-c2cccnc2)SC1=S,-1,23,2,1,61*,2,4,1,
Cc1nn(Cc2ccc(Cl)cc2)c(C)c1NC(=O)CSc1nc2c(c(C(F)(F)F)n1)CCc1ccccc1-2,2,5,6,18,51*,0,0,0,
O=C(O)c1cccc(-n2cccc2/C=C\[N+](=O)[O-])c1,1,8,43,8,62*,11,7,5,
O=C(N/N=C/c1ccc2c(c1)OCO2)c1sc2cc(Cl)ccc2c1Cl,2,0,3,5,67*,-2,4,-5,
CCc1nnc(NC(=O)CSc2ccc(-c3ccco3)nn2)s1,-2,0,-5,-5,4,1,nt,nt,
O=C(/C=C/c1c(F)cccc1Cl)c1ccc(O)cc1,1,11,-14,0,-2,-1,nt,nt,
COc1cc2c(cc1NC(=O)CSc1nnnn1-c1ccccc1)oc1ccccc12,-1,4,-4,-2,52*,-1,1,-3,
N#Cc1nc(-c2cccs2)oc1NCC1CCCO1 (stereo not drawn),-1,-4,-2,-1,67*,1,3,3,
Cc1cccn2c(=O)nc(SCC(=O)N3CCC(Cc4ccccc4)CC3)nc12,1,5,0,4,-1,-1,nt,nt,
CCOCCCn1c(=S)[nH]c2cc(C(=O)NCCc3ccccc3)ccc2c1=O,1,2,-3,0,5,-25,nt,nt,
COc1ccc(Cc2c(C(C)(C)C)nc3ccc(C)cn23)c(C)c1,2,8,nt,0,10,-1,nt,nt,
COc1cc(/C=N/NC(=O)c2cc3c(ccc4ccccc43)o2)cc(OC)c1O,1,5,nt,0,-9,17,nt,nt,
Cc1cccc(NC(=O)CSc2nnc(-c3ccco3)c(-c3ccco3)n2)c1C,25,46,63*,6,106*,34,5,5,
COc1ccc2c(c1)N(C)/C(=C1/SC(=NCc3ccccc3)N(c3ccccc3)C1=O)S2,-2,11,9,-1,53*,-17,3,0,
CCNc1ccc(Br)cc(C(=O)/C=C/c2ccc(Cl)cc2Cl)c1=O,17,28,-2,11,70*,13,3,5,
O=C(Nc1ccc2oc(-c3cccc4ccccc34)nc2c1)c1ncn[nH]1,0,6,-2,5,67*,8,3,-2,
CC(C)Sc1nc2sc3c(c2c2nnc(SCC(=O)NCc4ccco4)n12)CCCC3,8,27,35,3,65*,18,3,1,
CN(C)S(=O)(=O)c1cccc(NC(=O)c2ccc3nccnc3c2)c1,0,3,-6,-1,-7,-28,nt,nt,
Cc1cc(SCC(=O)N2CCCC2=O)nc2c(C)cccc12,1,-7,-4,-1,80*,-2,3,-1,
COc1ccc(CCNS(=O)(=O)c2ccc(-c3ccc(=O)[nH]n3)o2)cc1OC,1,1,-6,2,0,-19,nt,nt,
Cc1cnn(-c2cc(N/N=C/c3ccccc3F)ncn2)c1,-1,-6,1,0,56*,-2,3,-3,
SMILES,LMPTP inh,CSN inh,Scp-1 inhibitor,STEP block,DNMT1 block,SUMO1-SIM PPI,DNMT1 confirm,DNMT1 interf,others
CCOC(=O)C1CCCN(C(=O)c2cc(-c3ccco3)nc3ccccc23)C1 (stereo not drawn),51*,43,85*,20,100*,24,65*,-1,DNMT1 interf DR=>99
COc1ccccc1OCCSc1nc2ccccc2n1CC(=O)O,-3,-4,nt,0,80*,35,5,4,
COc1cc2c(cc1OC)C(Cc1ccccc1[N+](=O)[O-])=NCC2,1,3,-3,2,-18,-11,nt,nt,
COc1ccc(C2CC(c3cccc([N+](=O)[O-])c3)=NN2/C(C)=C/C(C)=O)cc1 (stereo not drawn),2,57*,nt,-1,57*,-16,1,0,
COc1ccc(N2CCCC2=O)cc1S(=O)(=O)N1CCOCC1,-3,4,nt,-3,72*,4,1,3,
CCOC(=O)c1c(NC(=O)COC(=O)CCOc2ccc(C)cc2)sc(C(=O)N(C)C)c1C,2,3,-6,1,1,9,nt,nt,
O=C(CSc1nc2c(sc3ccccc32)c(=O)n1CCc1ccccc1)NCc1ccco1,-1,-5,5,2,65*,0,3,-4,
CC(=O)NC1=NC(=O)/C(=C/c2cc(C)n(-c3ccc(NC(C)=O)cc3)c2C)S1,2,30,6,-3,-14,-10,nt,nt,
CC(=O)Nc1ccc(S(=O)(=O)NCC(CCC(=O)O)C(F)(F)F)cc1 (stereo not drawn),-2,-2,1,-3,60*,0,0,4,
CCCCC(c1nc2ccccc2[nH]1)n1c(=O)c(-c2ccccc2)nc2cc(C)c(C)cc21 (stereo not drawn),1,-1,nt,-1,-1,2,nt,nt,
NC(=O)CC(NC(=O)c1cccc(Br)c1)c1ccc(N2CCN(c3ccccn3)CC2)c([N+](=O)[O-])c1 (stereo not drawn),1,4,-7,-2,103*,-12,5,9,

# Screens (PubChem)
